Measured values taken from ChEMBL document CHEMBL5352422, “Development of l-Dopa-containing diketopiperazines as blood-brain barrier shuttle” (Eur J Med Chem, 2022).
Calls of active or inactive are those of the source. The calls are words filed in the database; no cut-off is given here.

Tests used:
[1] = Induction of DNA damage in Primary human whole blood cell assessed as total DNA damage score at 100 nM incubated for 24 hrs by Comet assay (reference value: 35.4 to 77.9); format: functional
[2] = Antioxidant activity against Primary human whole blood cell assessed as trolox equivalent of total antioxidant capacity at 10 nM incubated for 24 hrs (19.3 to 32.5 mmolequiv/L ); format: functional
[3] = Cytotoxicity against rat Cerebral cortex cell at 10 to 500 nM incubated for 24 hrs by LDH assay; format: toxicity, cell-based; settings: cerebral cortex neuron, 0.5 µM, dose 10-500 nM
Method in brief: (§1)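 Rat fetal cortical neuron or human whole-blood cultures treated 24 h at 37 °C with aqueous compound at 10–500 nM. LDH released into 100 µL of medium measured by kit as the rate of NAD+ reduction (lactate to pyruvate), absorbance increase at 490 nm. Mitomycin C 10^-7 M as positive control; four independent experiments.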

[4] = Stability of the compound in stimulated gastric fluid at 10 mg/ml pepsin by measuring observed rate constant measured upto 60 mins by HPLC analysis; format: ADME; settings: simulated gi fluid, 1 h
Method in brief: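 USP simulated gastric fluid containing pepsin, preheated, in a 37 °C shaking water bath. Samples at 0, 15, 30 and 60 min were deproteinized with ice-cold acetonitrile containing 0.5% formic acid, centrifuged at 4 °C, filtered and analyzed by HPLC. Means of three experiments.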

PC-12 [5] = test: Upregulation of xCT expression in MPP+ induced rat PC-12 cells at 100 nM pretreated with compound for 24 hrs followed by MPP+ stimulation and measured after 6 hrs; format: functional, cell-based; settings: time 30.0 hrs
Method in brief: (§2)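 PC12 cells pretreated 24 h with compound, then exposed to 25 μM MPP+ for 6 h. mRNA quantified by real-time PCR (95 °C 3 min, then 40 cycles of 95 °C 10 s and 62 °C 30 s), samples in triplicate. Values normalized to β-actin, expressed as 2^-ΔΔCt with untreated cells set to 1.0. n = 3.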

PC-12 [6] = test: Upregulation of GR expression in MPP+ induced rat PC-12 cells at 100 nM pretreated with compound for 24 hrs followed by MPP+ stimulation and measured after 6 hrs; format: functional, cell-based; settings: time 30.0 hrs; method in brief: as §2
[7] = Cytotoxicity against Primary human whole blood cell at 10 to 500 nM incubated for 24 hrs by LDH assay; format: toxicity, cell-based; settings: 0.5 µM, dose 10-500 nM; method in brief: as §1
PC-12 [8] = test: Upregulation of GCLM expression in MPP+ induced rat PC-12 cells at 100 nM pretreated with compound for 24 hrs followed by MPP+ stimulation and measured after 6 hrs; format: functional, cell-based; settings: time 30.0 hrs; method in brief: as §2
PC-12 [9] = test: Upregulation of Gpx expression in MPP+ induced rat PC-12 cells at 100 nM pretreated with compound for 24 hrs followed by MPP+ stimulation and measured after 6 hrs; format: functional, cell-based; settings: time 30.0 hrs; method in brief: as §2
[10] = Induction of DNA damage in rat Cerebral cortex cell assessed as total DNA damage score at 250 nM incubated for 24 hrs by Comet assay (reference value: 36.8 to 89.2); format: functional, Cerebral cortex neuron
[11] = Apparent permeability of the compound across apical side to basolateral side in human Caco-2 cells measured upto 180 mins by HPLC analysis; format: ADME, cell-based
[12] = Stability of the compound in stimulated intestinal fluid at 10 mg/ml pancreatin by measuring observed rate constant measured upto 180 mins by HPLC analysis; format: ADME; settings: simulated gi fluid, 3 h
Method in brief: (§3)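 USP simulated intestinal fluid containing pancreatin, in a 37 °C shaking water bath. Samples at 0, 60, 120 and 180 min were quenched with ice-cold acetonitrile containing 0.5% formic acid, centrifuged at 4 °C for 10 min, filtered and analyzed by HPLC. Means of three experiments ± SD.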

[13] = Antioxidant activity against rat Cerebral cortex cell assessed as trolox equivalent of total antioxidant capacity at 10 nM incubated for 24 hrs (14.7 to 27.5 mmolequiv/L ); format: functional, Cerebral cortex neuron
[14] = molecular target: T1, Nuclear factor erythroid 2-related factor 2 (Rattus norvegicus) (UniProt O54968); test: Induction of MPP+ induced Nrf2 nuclear translocation in rat PC12 cells at 100 nM incubated for 24 hrs by Western blot analysis; format: cell-based; settings: PC-12, filed as activator
T1 sequence (whole entry): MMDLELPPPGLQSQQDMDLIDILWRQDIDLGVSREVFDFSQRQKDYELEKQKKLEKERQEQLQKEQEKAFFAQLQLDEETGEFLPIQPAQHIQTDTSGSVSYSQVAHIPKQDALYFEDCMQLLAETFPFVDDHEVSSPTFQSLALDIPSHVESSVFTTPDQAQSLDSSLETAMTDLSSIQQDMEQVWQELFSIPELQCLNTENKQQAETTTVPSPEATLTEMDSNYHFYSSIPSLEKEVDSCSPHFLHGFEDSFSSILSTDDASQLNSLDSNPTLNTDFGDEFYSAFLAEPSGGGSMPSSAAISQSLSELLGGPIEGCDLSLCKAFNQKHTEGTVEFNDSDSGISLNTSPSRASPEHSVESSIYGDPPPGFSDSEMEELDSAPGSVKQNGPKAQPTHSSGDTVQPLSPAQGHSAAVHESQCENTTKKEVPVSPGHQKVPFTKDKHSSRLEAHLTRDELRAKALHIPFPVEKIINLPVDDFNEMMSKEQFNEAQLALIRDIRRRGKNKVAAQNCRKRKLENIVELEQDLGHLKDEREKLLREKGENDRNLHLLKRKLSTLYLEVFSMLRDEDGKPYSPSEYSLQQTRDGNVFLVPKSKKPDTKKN
Method in brief: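 PC12 cells were incubated 24 h with MPP+ (25 μM) with or without compound (100 nM). Nuclear extracts (30 μg) were run on 10% SDS-PAGE and immunoblotted for Nrf2, with histone H3 as nuclear marker and ECL detection.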

[15] = Stability of the compound in stimulated intestinal fluid at 40 mg/ml pancreatin by measuring half life measured upto 180 mins by HPLC analysis; format: ADME; settings: simulated intestinal fluid with pancreatin; method in brief: as §3
[16] = Stability in human plasma assessed as half life by HPLC method; format: ADME, cell-free
Method in brief: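 Stock added to 37 °C human plasma diluted with 0.02 M phosphate buffer pH 7.4 to 80% plasma. Aliquots taken over time were quenched with 0.01 M HCl in methanol, centrifuged 5 min at 5000 g, and supernatant analyzed by HPLC-UV. t1/2 and k_obs are means of three experiments ± SD.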

[17] = Stability of the compound in stimulated intestinal fluid at 10 mg/ml pancreatin by measuring half life measured upto 180 mins by HPLC analysis; format: ADME; settings: simulated intestinal fluid with pancreatin; method in brief: as §3
[18] = Induction of DNA damage in Primary human whole blood cell assessed as 8-OH-dG adducts formation at 250 nM incubated for 24 hrs by […] (reference value: 0.12 to 2.21 pg/ml); format: functional
[19] = Induction of DNA damage in rat Cerebral cortex cell assessed as 8-OH-dG adducts formation at 100 nM incubated for 24 hrs by […] (reference value: 0.14 to 1.92 pg/ml); format: functional, Cerebral cortex neuron
[20] = Antioxidant activity against rat Cerebral cortex cell assessed as H2O2 equivalent of total oxidative stress at 500 nM incubated for 24 hrs (0.7 to 2.3 micromolequiv/L); format: functional, Cerebral cortex neuron
[21] = Partition coefficient, logP of the compound by HPLC-UV analysis; format: physicochemical; settings: octanol/water
[22] = Antioxidant activity against Primary human whole blood cell assessed as trolox equivalent of total antioxidant capacity at 50 nM incubated for 24 hrs (19.3 to 32.5 mmolequiv/L ); format: functional

C#CCSC[C@H]1NC(=O)[C@H](Cc2ccc(OC(C)=O)c(OC(C)=O)c2)NC1=O
Activity [1]: 35.6 | Activity [2]: 19.4 mmolequiv/L | Activity [3]: Non-Toxic | Kobs [4]: 0.008 h⁻¹ | Activity (PC-12 [5]): Active | Activity (PC-12 [6]): Active | Activity [7]: Non-Toxic | Activity (PC-12 [8]): Active | Activity (PC-12 [9]): Active | Activity [10]: 37.6 | Papp A→B at 3 h [11]: 17.4 ×10⁻⁶ cm/s | Kobs [12]: 0.198 h⁻¹ | Activity [13]: 14.7 mmolequiv/L | Activity [14]: Active | half-life [15]: 2.57 h | half-life [16]: 2.09 h | half-life [17]: 3.51 h | Activity [18]: 0.13 pg/mL | Activity [19]: 0.14 pg/mL | Activity [20]: 0.6 umolequiv/L | logP [21]: 0.35 | Activity [22]: 19.5 mmolequiv/L

C=CCSC[C@H]1NC(=O)[C@H](Cc2ccc(OC(C)=O)c(OC(C)=O)c2)NC1=O
Activity [1]: 35.5 | Activity [2]: 19.2 mmolequiv/L | Activity [3]: Non-Toxic | Kobs [4]: 0.029 h⁻¹ | Activity [7]: Non-Toxic | Activity [10]: 37.4 | Papp A→B at 3 h [11]: 7.5 ×10⁻⁶ cm/s | Kobs [12]: 1.03 h⁻¹ | Activity [13]: 15.1 mmolequiv/L | half-life [16]: 0.096 h | half-life [17]: 0.68 h | Activity [18]: 0.12 pg/mL | Activity [19]: 0.15 pg/mL | Activity [20]: 0.7 umolequiv/L | logP [21]: 0.68 | Activity [22]: 19.4 mmolequiv/L
